In ChEMBL document CHEMBL5705892, “MK-2206, an allosteric Akt inhibitor, enhances antitumor efficacy by standard chemotherapeutic agents or molecular targeted drugs in vitro and in vivo” (Mol Cancer Ther, 2010):
Active and inactive are the calls of the source. The rule behind the calls is not given here.

How the values were obtained:
NCI-H460 [1] = test: Synergistic antiproliferative activity against human NCI-H460 cells assessed as combination index at ED90 measured after 72 hrs in presence of doxorubicin by celltiter-glo assay; format: functional
HCC827 = test: Synergistic antiproliferative activity against human HCC827 cells assessed as combination index at ED50 measured after 72 hrs in presence of erlotinib by celltiter-glo assay; format: functional
Method in brief: (§1)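 Cells grown in RPMI 1640 with 10% heat-inactivated FBS at 37°C, 5% CO₂. Seeded at 2 to 3 × 10³ per well; drugs added 24 h later. […] Viability read as cellular ATP by CellTiter-Glo. CI calculated by Chou–Talalay from median-effect plots at ED50, ED75 and ED90.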

NCI-H661 = test: Induction of apoptosis in human NCI-H661 cells assessed as fold induction of capsase-3/7 activity measured after 24 to 48 hrs in presence of carboplatin by caspase-glo 3/7 assay; format: functional; settings: time 24-48 hrs
A2780 [2] = test: Cell cycle arrest in human A2780 cells assessed as increase in accumulation of cells at sub-G1 phase measured after 72 hrs in presence of doxorubicin by propidium iodide staining based flow cytometry; format: functional
HCC70 [3] = test: Synergistic antiproliferative activity against human HCC70 cells assessed as combination index at ED75 treated 24 hrs prior to lapatinib and measured after 72 hrs by celltiter-glo assay; format: functional; settings: time 96 hrs
NCI-H460 [4] = test: Synergistic antiproliferative activity against human NCI-H460 cells assessed as combination index at ED25 to ED90 measured after 72 hrs in presence of carboplatin by celltiter-glo assay; format: functional
NCI-N87 [5] = test: Synergistic antiproliferative activity against human NCI-N87 cells assessed as combination index at ED90 measured after 96 hrs in presence of lapatinib by celltiter-glo assay; format: functional
MDA-MB-468 = test: Synergistic antiproliferative activity against human MDA-MB-468 cells assessed as combination index at ED75 measured after 72 hrs in presence of docetaxel by celltiter-glo assay; format: functional; method in brief: as §1
NCI-H460 [6] = test: Synergistic antiproliferative activity against human NCI-H460 cells assessed as combination index at ED50 measured after 72 hrs in presence of erlotinib by celltiter-glo assay; format: functional
NCI-H460 [7] = test: Antiproliferative activity against human NCI-H460 cells assessed as reduction in cell proliferation measured after 72 hrs by celltiter-glo assay; format: functional, cell-based; settings: NCI-H460, 72 h
NCI-H23 = test: Synergistic antiproliferative activity against human NCI-H23 cells assessed as combination index at ED75 measured after 72 hrs in presence of erlotinib by celltiter-glo assay; format: functional
NCI-H1703 = test: Synergistic antiproliferative activity against human NCI-H1703 cells assessed as combination index at ED25 to ED90 measured after 72 hrs in presence of carboplatin by celltiter-glo assay; format: functional
BT-474 = test: Synergistic antiproliferative activity against human BT-474 cells assessed as combination index at ED75 preincubated for 24 hrs followed by compound washout and subsequent docetaxel addition and measured after 72 hrs by celltiter-glo assay; format: functional
Method in brief: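 Sequential schedule. Cells were seeded at 2 to 3 × 10³ per well in RPMI 1640 with 10% FBS and dosed 24 h after plating. They were exposed to the Akt inhibitor for 24 h, washed free of it, then given docetaxel for a further 72 h. Fixed concentration ratios spanned each agent's IC₅₀. ATP was read by CellTiter-Glo, and Chou–Talalay CI was calculated at ED50, ED75 and ED90.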

NCI-N87 [8] = test: Synergistic antiproliferative activity against human NCI-N87 cells assessed as combination index at ED90 treated 24 hrs prior to lapatinib and measured after 72 hrs by celltiter-glo assay; format: functional; settings: time 96 hrs
UMC-11 = test: Induction of apoptosis in human UMC-11 cells assessed as fold induction of capsase-3/7 activity measured after 24 to 48 hrs in presence of gemcitabine by caspase-glo 3/7 assay; format: functional; settings: time 24-48 hrs
[9] = target: RAC-alpha serine/threonine-protein kinase (Homo sapiens) (UniProt P31749); test: Inhibition of AKT in human HCC827 cells assessed as reduction in GSK3alpha/beta phosphorylation at S21/S9 residues at 5 umol/L measured after 5 hrs in presence of erlotinib by Western blot analysis; format: cell-based; settings: dose 5.0 µmol/L
NCI-H1993 = test: Induction of apoptosis in human NCI-H1993 cells assessed as fold induction of capsase-3/7 activity measured after 24 to 48 hrs in presence of gemcitabine by caspase-glo 3/7 assay; format: functional; settings: time 24-48 hrs
[10] = In vivo inhibition of AKT phosphorylation at S473 residue in human NCI-H292 cells xenografted mouse at 120 mg/kg, po administered as single dose 2 hrs post-erlotinib treatment measured after 12 hrs by Western blot analysis relative to control; format: functional
NCI-N87 [11] = test: Antiproliferative activity against human NCI-N87 cells assessed as reduction in cell proliferation measured after 72 hrs by celltiter-glo assay; format: functional, cell-based; settings: NCI-N87, 72 h
Method in brief: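 Cells in RPMI 1640 with 10% heat-inactivated FBS at 37°C and 5% CO₂ were seeded at 2 to 3 × 10³ per well. […] Growth was read as cellular ATP by CellTiter-Glo.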

MDA-MB-231 = test: Synergistic antiproliferative activity against human MDA-MB-231 cells assessed as combination index at ED50 measured after 72 hrs in presence of docetaxel by celltiter-glo assay; format: functional; method in brief: as §1
A2780 [12] = test: Synergistic antiproliferative activity against human A2780 cells assessed as combination index at ED75 measured after 72 hrs in presence of 5-FU by celltiter-glo assay; format: functional
Method in brief: (§2)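 Cells were seeded at 2–3 × 10³ per well in RPMI 1640 with 10% FBS. At 24 h, MK-2206 and the partner drug were added simultaneously at constant concentration ratios spanning each agent's IC₅₀, for 72 h. Growth was read as cellular ATP by CellTiter-Glo. CI was taken from median-effect plots of each agent alone and in combination (Chou–Talalay), at ED₅₀, ED₇₅ and ED₉₀.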

NCI-H292 = test: Antitumor activity against human NCI-H292 cells xenografted in CD-1 mouse assessed as tumor growth suppression at 360 mg/kg, po administered once a week for 2 weeks and measured twice a week during compound dosing by caliper method; format: functional, organism-based
Method in brief: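 Female CD1-nude mice carried s.c. NCI-H292 cells in Matrigel/PBS and were randomized at 0.2 cm³, n = 5. […] MK-2206 (30% Captisol) was given 2 h later at 120 mg/kg po on days 0, 2, 4, 7, 9, 11, or at 360 mg/kg on days 0 and 7. Control received vehicle. Caliper volume twice weekly.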

[13] = Toxicity in human PC-3 cells xenografted CD1 nude mouse assessed as body weight loss at 120 mg/kg, po administered 3 times per week for 2 weeks starting 24 hrs post docetaxel treatment and measured on day 15; format: organism-based; settings: in vivo, 360 h, time 15 day
Method in brief: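 Male CD1-nude mice with s.c. PC-3 tumours (50% Matrigel/50% PBS, left flank), randomized at mean 0.2 cm³, n=5/group, treated from 25 d post-implant. Body weight monitored versus vehicle-only controls.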

A2780 [14] = test: Synergistic antiproliferative activity against human A2780 cells assessed as combination index at ED90 measured after 72 hrs in presence of gemcitabine by celltiter-glo assay; format: functional; method in brief: as §2
HCC70 [15] = test: Synergistic antiproliferative activity against human HCC70 cells assessed as combination index at ED50 measured after 96 hrs in presence of lapatinib by celltiter-glo assay; format: functional

Chain of RAC-alpha serine/threonine-protein kinase (Homo sapiens) (P31749 whole entry): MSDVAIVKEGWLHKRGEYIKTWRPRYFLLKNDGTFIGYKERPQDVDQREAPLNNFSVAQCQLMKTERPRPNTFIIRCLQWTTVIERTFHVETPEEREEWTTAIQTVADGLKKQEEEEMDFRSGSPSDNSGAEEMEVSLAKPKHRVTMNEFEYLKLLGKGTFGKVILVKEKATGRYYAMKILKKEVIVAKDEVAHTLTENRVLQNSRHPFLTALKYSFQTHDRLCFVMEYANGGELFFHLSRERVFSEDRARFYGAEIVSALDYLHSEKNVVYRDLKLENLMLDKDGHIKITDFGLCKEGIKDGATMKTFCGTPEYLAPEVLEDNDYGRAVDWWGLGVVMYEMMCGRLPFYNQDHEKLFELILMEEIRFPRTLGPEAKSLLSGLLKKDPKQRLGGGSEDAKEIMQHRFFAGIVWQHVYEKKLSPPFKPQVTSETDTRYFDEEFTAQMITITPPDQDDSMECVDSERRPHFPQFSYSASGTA

## Cl.NC1(c2ccc(-c3nc4ccn5c(=O)[nH]nc5c4cc3-c3ccccc3)cc2)CCC1
NCI-H460 [1]
  CI90: 0.17
HCC827
  CI50: 0.39
NCI-H661
  fold change (FC): 2
A2780 [2]
  Activity: Dose-Dependent Effect
HCC70 [3]
  CI75: 0.18
NCI-H460 [4]
  CI: 0.3
NCI-N87 [5]
  CI90: 0.18
MDA-MB-468
  CI75: 0.8
NCI-H460 [6]
  CI50: 0.34
NCI-H460 [7]
  IC50: 3400 nM
NCI-H23
  CI75: 0.46
NCI-H1703
  CI: 0.53
BT-474
  CI75: 1.5
NCI-N87 [8]
  CI90: 0.18
UMC-11
  fold change (FC): 1.2
[9]
  inhibition: Active
NCI-H1993
  fold change (FC): 1.2
[10]
  inhibition in vivo at 120 mg/kg: 79.9%
NCI-N87 [11]
  IC50: 1600 nM
MDA-MB-231
  CI50: 0.9
A2780 [12]
  CI75: 0.54
NCI-H292
  Activity: Active
[13]
  Activity: Non-Toxic
A2780 [14]
  CI90: 0.39
HCC70 [15]
  CI50: 0.18
